Measured values taken from publication PMC4048812 (The Biochemical journal, 2013).
Where “and” joins values, the source holds several entries; their conditions need not be identical. Identical values can stand only once. Entries after “also recorded” stand apart in the source; their conditions may differ. Where no end group is shown, it is not given here.

What was measured:
[1] = system: EGFR; details: ref [16],[17]; cited from earlier work
[2] = biological target: T1, EGFR kinase domain (Homo sapiens, UniProt P00533); assay: Radiometric kinase assay of Tail Peptide A phosphorylation; assay type: biochemical
Outline: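 Buffer was 15 mM Tris pH 7.5, 0.02% v/v polysorbate 20, 10 mM MgCl2. A non-phosphorylatable test peptide (substrate Tyr→Ala) was added at varied concentrations. After 10 min at room temperature, reactions were quenched with 0.5% v/v phosphoric acid, spotted on phosphocellulose filters, washed, and scintillation-counted (four replicate filters).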

[3] = biological target: I682Q and V924R EGFR kinase domains (Homo sapiens, UniProt P00533, V948R); assay: Enzyme-coupled kinase assay, pair I682Q and V924R; assay type: biochemical; details: 1 μM each
Outline: (§1)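 Spectrophotometric enzyme-coupled kinase assay using N-terminally His6-tagged EGFR kinase domain (residues 672-998); mutants were made by site-directed mutagenesis and sequence-confirmed. Total kinase domain was 2 μM, with 1 μM of each mutant when paired. The test peptide substrate was titrated with 500 μM ATP in 10 mM MgCl2, 20 mM Tris pH 7.5 at room temperature. Specific rates came from at least triplicates; for pairs, Hill coefficients came from variable-slope log(agonist)-response fits.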

[4] = biological target: T1, EGFR kinase domain; assay: Immunoblot analysis of EGFR kinase domain autophosphorylation; assay type: biochemical; details: 0-60 μM Peptide C; 800 nM EGFR kinase domain; 500 μM ATP; pH 7.5; 1 minute; room temperature; minimum of three replicates
[5] = Dynamic light scattering of Peptide C; assay type: physicochemical; details: DLS, 25° C
Outline: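 Test peptide at 1 mM, prepared in water, in 20 mM NaCl, or in assay buffer (15 mM Tris pH 7.5, 0.02% v/v polysorbate 20, 20 mM NaCl). DLS was run at 25° C with a 60 mW laser at 15% power and a 90° detection angle. Buffer components were filtered beforehand; the peptide itself was not filtered.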

[6] = system: I682Q EGFR kinase domain; assay: Transmission electron microscopy with I682Q EGFR kinase domain; details: different concentrations of Peptide C; 2 μM I682Q EGFR kinase domain; TEM
Outline: (§2)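 Test peptide at varied concentrations, without or with 2 μM wild-type or I682Q His-tagged EGFR kinase domain (residues 672-998), in 10 mM Tris pH 7.5, 20 mM NaCl, 0.02% v/v polysorbate 20. Samples were incubated about 10 min at room temperature, then adsorbed onto Formvar carbon-coated copper grids. Grids were negatively stained with three applications of 1% w/v uranyl acetate and imaged by transmission electron microscopy.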

[7] = system: V924R EGFR kinase domain; assay: Enzyme-coupled kinase assay, V924R mutant alone; assay type: biochemical; details: 2 μM kinase domain; titration of Peptide C; 500 μM ATP; pH 7.5; room temperature
Outline: as §1

[8] = system: wild type EGFR kinase domain; assay: Transmission electron microscopy with wild type EGFR kinase domain; details: TEM
Outline: as §2

[9] = biological target: I682Q/D813N and V924R EGFR kinase domains (Homo sapiens, UniProt P00533, V948R); assay: Enzyme-coupled kinase assay, pair I682Q/D813N and V924R; assay type: biochemical; details: I682Q/D813N with V924R, 1 μM each; minimum of three replicates
Outline: as §1

[10] = system: EGFR; details: reported value, cited from earlier work
[11] = system: I682Q EGFR kinase domain; assay: Enzyme-coupled kinase assay, I682Q mutant alone; assay type: biochemical; details: 2 μM kinase domain; titration of Peptide C; 500 μM ATP; pH 7.5; room temperature
Outline: as §1

[12] = biological target: EGFR kinase domain (residues 672-998) (Homo sapiens, UniProt P00533); assay: Enzyme-coupled kinase assay, wild type EGFR kinase domain; assay type: biochemical
[13] = Transmission electron microscopy of Peptide C alone; assay type: physicochemical; details: 20, 40 and 80 μM, TEM
Outline: as §2

[14] = Peptide C (2 μM EGFR) vs Tyrsub (8 μM EGFR)

CCCCCCCCCCCCC/C=C/[C@@H](O)[C@@H](N)CO [sphingosine]
aggregation and activation of EGFR [1]: can aggregate and activate EGFR in an apparently cooperative manner

RAHEEIAHFFFAKKK [Peptide C variant]
EC50 [2]: 45 µM

RAHEEIYHFFFAKKK [Peptide C]
catalysis relative to wild type kinase domain ([3]; I682Q and V924R combined, 500 μM ATP, pH 7.5, room temperature): about 60%
Hill coefficient (nH) ([3]; I682Q with V924R, minimum of three replicates): ~ 3.0
Tyr-845 phosphorylation [4]: increases in a dose-dependent manner
Tyr-974 phosphorylation [4]: same dose-dependent increase in phosphorylation
Tyr-992 phosphorylation [4]: same dose-dependent increase in phosphorylation
aggregation ([5]; 1 mM in 20 mM sodium chloride): aggregation to an intermediate degree between the aqueous solution and the buffered samples
aggregation ([5]; 1 mM in water): limited aggregation
hydrodynamic radius ([5]; 1 mM in water, polydisperse distribution): 1-10 nm
appearance with I682Q EGFR kinase domain compared with wild type [6]: appear indistinguishable from wild type
activating properties with V924R alone [7]: entirely abrogated
small, dispersed EGFR aggregates ([8]; 20 μM Peptide C, 2 μM EGFR kinase domain): also observed
small, dispersed EGFR aggregates ([8]; 80 μM Peptide C, 2 μM EGFR kinase domain): not observed
fibrils and globular aggregates with EGFR kinase domain ([8]; 20 and 80 μM Peptide C, 2 μM EGFR kinase domain, about 10 minutes): forms fibrils in the presence of EGFR; also recorded: Fibrils similar to those formed by Peptide C alone as well as globular aggregates localized near the fibrils are observed
fibril edges with EGFR kinase domain ([8]; Peptide C with 2 μM EGFR kinase domain): the fibril edges are less defined; also recorded: appear less crisp
Hill coefficient (nH) [9]: ~ 2.5
Km ([10]; ref [5],[9]): 128 µM
catalytic efficiency, kcat/KM, fold higher than for Tail Peptide A ([10]; ref [9]): ~ 26 fold
activating properties with I682Q alone [11]: entirely abrogated
kcat, fold higher than for Tail Peptide A ([12]; Peptide C (2 μM EGFR) vs Tail Peptide A (8 μM EGFR)): roughly eight
catalytic efficiency (kcat/KM), fold higher than for Tyrsub [12, 14]: ~760 fold
kcat, fold higher than for Tyrsub [12, 14]: roughly eight
Hill coefficient (nH) ([12]; wild type kinase domain, 2 μM, 500 μM ATP, pH 7.5, room temperature, Hill equation fit, minimum of three replicates): ~ 2.8 and ~3
fibril length ([13]; 10 mM Tris, pH 7.5, 20 mM NaCl, 0.02% polysorbate 20): several hundreds
dependence of fibril morphology on concentration [13]: appears to be independent of Peptide C concentration
globular aggregates [13]: Globular aggregates closely associated with the fibrils are also observed

poly-arginine
aggregation and activation of EGFR [1]: can aggregate and activate EGFR in an apparently cooperative manner

poly-lysine
aggregation and activation of EGFR [1]: can aggregate and activate EGFR in an apparently cooperative manner

protamine
aggregation and activation of EGFR [1]: can aggregate and activate EGFR in an apparently cooperative manner
